From ChEMBL document CHEMBL1123566, “Synthesis and cardiac electrophysiological activity of 2- and 3-[(substituted phenyl)alkyl]quinuclidines. Structure-activity relationships” (1987) come the findings set out here.

Experiment [1] concerns Canis familiaris. Kind of experiment: Heart rate was determined by intraduodenal administration of two dosages of 30 mg/kg of compound in anesthetized dogs. Value was reported for experiment 1. It counts as functional, Canis lupus familiaris. The method in brief:
(§1)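 Anesthetized dogs; compound given intraduodenally, generally as two doses, the second a cumulative (high) dose. LV functional refractory period and conduction time measured 15, 30 and 45 min after dosing; heart rate and blood pressure measured during nonpacing intervals. Values are % change from control, given per individual animal. Active if FRP or CT prolonged by ≥12%.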

In experiment [2] the test system is Canis familiaris. Kind of experiment: Heart rate was determined by intraduodenal administration of two dosages of 3 mg/kg of compound in anesthetized dogs. Value was reported for experiment 2. It counts as functional, Canis lupus familiaris. The method in brief: as §1
Experiment [3] concerns Canis familiaris. Kind of experiment: Conduction time was determined by intraduodenal administration of 10 mg/kg (high dose) of compound in anesthetized dogs. Value was reported for experiment 2. It counts as functional, Canis lupus familiaris. The method in brief:
as §1

Experiment [4] concerns Canis familiaris. Kind of experiment: Conduction time was determined by intraduodenal administration of 30 mg/kg (high dose) of compound in anesthetized dogs. Value was reported for experiment 1. It counts as functional, Canis lupus familiaris. The method in brief: as §1
The test system of experiment [5] is Canis familiaris. Kind of experiment: Conduction time was determined by intraduodenal administration of 3 mg/kg (low dose) of compound in anesthetized dogs. Value was reported for experiment 2. The format is functional, Canis lupus familiaris. Put shortly:
as §1

Experiment [6] deals with Canis familiaris. Kind of experiment: Conduction time was determined by intraduodenal administration of 10 mg/kg (low dose) of compound in anesthetized dogs. Value was reported for experiment 1. The format is functional, Canis lupus familiaris. The method in brief:
as §1

Experiment [7] relates to Canis familiaris. Kind of experiment: Heart rate was determined by intraduodenal administration of two dosages of 10 mg/kg of compound in anesthetized dogs. Value was reported for experiment 1. The format is functional, Canis lupus familiaris. Put shortly:
as §1

Experiment [8] relates to Canis familiaris. Kind of experiment: Heart rate was determined by intraduodenal administration of two dosages of 10 mg/kg of compound in anesthetized dogs. Value was reported for experiment 2. The format is functional, Canis lupus familiaris. The method in brief: as §1
For experiment [9], the system named is Canis familiaris. Kind of experiment: Left ventricular refractory period was determined by intraduodenal administration of 10 mg/kg (high dose) of compound in anesthetized dogs. Value was reported for experiment 2. The format is functional, Canis lupus familiaris, Cardiac ventricle. Put shortly: (§2)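 Anesthetized dogs received two intraduodenal doses, the second cumulative (low dose/high dose). Left ventricular FRP and CT were measured 15, 30 and 45 min after dosing. Heart rate and mean blood pressure were taken during nonpacing intervals. Values are percent change from control. The vehicle was 5% dextrose in water/tragacanth. Activity was defined as ≥12% prolongation of FRP or CT.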

For experiment [10], the system named is Canis familiaris. Kind of experiment: Left ventricular refractory period was determined by intraduodenal administration of 10 mg/kg (low dose) of compound in anesthetized dogs. Value was reported for experiment 1. The format is functional, Canis lupus familiaris, Cardiac ventricle. The method in brief: as §2
The test system of experiment [11] is Canis familiaris. Kind of experiment: Left ventricular refractory period was determined by intraduodenal administration of 30 mg/kg (high dose) of compound in anesthetized dogs. Value was reported for experiment 1. The format is functional, Canis lupus familiaris, Cardiac ventricle. Put shortly: as §2
In experiment [12] the test system is Canis familiaris. Kind of experiment: Left ventricular refractory period was determined by intraduodenal administration of 3 mg/kg (low dose) of compound in anesthetized dogs. Value was reported for experiment 2. The format is functional, Canis lupus familiaris, Cardiac ventricle. The method in brief: as §2
Experiment [13] relates to Canis familiaris. Kind of experiment: Mean arterial blood pressure was determined by intraduodenal administration of two dosages of 3 mg/kg of compound in anesthetized dogs. Value was reported for experiment 2. The format is functional, Canis lupus familiaris.
Experiment [14] concerns Canis familiaris. Kind of experiment: Mean arterial blood pressure was determined by intraduodenal administration of two dosages of 30 mg/kg of compound in anesthetized dogs. Value was reported for experiment 1. The format is functional, Canis lupus familiaris. Put shortly:
as §2

Experiment [15] relates to Canis familiaris. Kind of experiment: Mean arterial blood pressure was determined by intraduodenal administration of two dosages of 10 mg/kg of compound in anesthetized dogs. Value was reported for experiment 1. It counts as functional, Canis lupus familiaris. The method in brief:
as §2

Experiment [16] concerns Canis familiaris. Kind of experiment: Mean arterial blood pressure was determined by intraduodenal administration of two dosages of 10 mg/kg of compound in anesthetized dogs. Value was reported for experiment 2. It counts as functional, Canis lupus familiaris. Put shortly:
as §2

The species named for experiment [17] is Canis familiaris. Kind of experiment: In vitro electrophysiological evaluation in canine cardiac ventricular muscle reported as maximum % change for conduction time(CT) at 0.1-10 uM concentration range; Minimal (<10% decrease or increase in CT). It counts as functional, Canis lupus familiaris, Muscle tissue. The method in brief: (§3)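 Canine right ventricle and papillary muscle strips in oxygenated Tyrode's solution, fitted with stimulating and recording electrodes. The extra-stimulus conduction-interval method was adapted for in vitro use. FRP and CT were read from a conduction-interval curve before and after various compound concentrations, and expressed as percent change from control. Compounds were taken from 10 mM deionized-water stock into Tyrode's. Each strip was used once as its own control.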

For experiment [18], the species on record is Canis familiaris. Kind of experiment: In vitro electrophysiological evaluation in canine cardiac ventricular muscle reported as % change for the functional refractory period (FRP) at 10 uM at concentration range of 0.1-10 uM. More on the design: species or system Canis lupus familiaris, Muscle tissue. Put shortly: as §3
The species named for experiment [19] is Canis familiaris. Kind of experiment: In vitro electrophysiological evaluation in canine cardiac ventricular muscle reported as % change for conduction time(CT) at 10 uM at 0.1-10 uM concentration range; Minimal (<10% decrease or increase in CT). It counts as functional, Canis lupus familiaris, Muscle tissue.
The species entered for experiment [20] is Canis familiaris. Kind of experiment: In vitro electrophysiological evaluation in canine cardiac ventricular muscle reported as maximum % change for functional refractory period (FRP) at 0.1-10 uM concentration range; concentration at which it occurred is 10 uM. More on the design: species or system Canis lupus familiaris, Muscle tissue. Put shortly: as §3

For experiment [21], the species on record is Canis familiaris. Kind of experiment: In vitro electrophysiological evaluation in canine cardiac Purkinje fibres reported as percent change Vmax at 10 uM at concentration range of 0.1-100 uM; Minimal (<10% decrease or increase in Vmax). It counts as functional, organism-based. Conditions: Canis lupus familiaris, Purkinje fiber. The method in brief:
(§4)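 Canine cardiac Purkinje fibres, intracellular microelectrode recording, paced at a basic cycle length of 1 s. APD95 and Vmax read simultaneously. Compound: 10 mM stock in deionized water, diluted into Tyrode's solution, tested over the stated concentration range. Each fibre used once as its own control. Result is % change from control, given at 10 µM or as the maximum with its concentration. M = <10% decrease or an increase in Vmax.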

The species named for experiment [22] is Canis familiaris. Kind of experiment: In vitro electrophysiological evaluation in canine cardiac Purkinje fibres reported as percent change Vmax at 10 uM at concentration range of 0.1-10 uM; Minimal (<10% decrease or increase in Vmax). It counts as functional. To be noted: Canis lupus familiaris, Purkinje fiber. The method in brief: as §4
The species entered for experiment [23] is Canis familiaris. Kind of experiment: In vitro electrophysiological evaluation in canine cardiac Purkinje fibres reported as percent change Vmax at 10 uM at concentration range of 0.1-100 uM. To be noted: Canis lupus familiaris, Purkinje fiber. The format is functional, organism-based. Put shortly: as §4
The species named for experiment [24] is Canis familiaris. Kind of experiment: In vitro electrophysiological evaluation in canine cardiac occurred is 100 uM. It counts as functional. Conditions: Canis lupus familiaris; Heart.
Experiment [25] is filed under the species Canis familiaris. Kind of experiment: In vitro electrophysiological evaluation in canine cardiac Purkinje fibres reported as maximum percent change Vmax concentration range of 0.1-100 uM; conduction block. It counts as functional. Conditions: Canis lupus familiaris; Purkinje fiber. The method in brief:
as §4

The species named for experiment [26] is Canis familiaris. Kind of experiment: In vitro electrophysiological evaluation in canine cardiac Purkinje fibres reported as maximum percent change Vmax concentration range of 0.1-10 uM; Minimal (<10% decrease or increase in Vmax). The format is functional. To be noted: Canis lupus familiaris; Purkinje fiber. Put shortly:
as §4

The species entered for experiment [27] is Canis familiaris. Kind of experiment: In vitro electrophysiological activity in canine cardiac occurred is 10 uM. It counts as functional, Canis lupus familiaris, Heart.
For experiment [28], the species on record is Canis familiaris. Kind of experiment: In vitro electrophysiological evaluation in canine cardiac Purkinje fibres reported as % change for action potential duration at a concentration of 10 uM. The format is functional, Canis lupus familiaris, Purkinje fiber. The method in brief:
as §4

The species named for experiment [29] is Canis familiaris. Kind of experiment: In vitro electrophysiological activity in canine cardiac occurred is 100 uM. The format is functional, Canis lupus familiaris, Heart.
Experiment [30] is filed under the species Canis familiaris. Kind of experiment: In vitro electrophysiological evaluation in canine cardiac Purkinje fibres reported as percent change Vmax concentration range of 0.1-100 uM. It counts as functional. Conditions: Canis lupus familiaris; Purkinje fiber. Put shortly:
as §4

The species named for experiment [31] is Canis familiaris. Kind of experiment: In vitro electrophysiological evaluation in canine cardiac Purkinje fibres reported as percent change Vmax concentration range of 1-100 uM. It counts as functional. To be noted: Canis lupus familiaris; Purkinje fiber. Put shortly: (§5)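 Canine cardiac Purkinje fibers, intracellular recording, paced at a basic cycle length of 1 s. APD95 and Vmax are recorded together across cumulative concentrations. Compound is a 10 mM aqueous stock diluted into Tyrode's solution. Each fiber is used once as its own control. Readouts are percent change from control at 10 μM, and the maximum change with the concentration where it occurred.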

Experiment [32] is filed under the species Canis familiaris. Kind of experiment: In vitro electrophysiological evaluation in canine cardiac Purkinje fibres reported as maximum percent change Vmax concentration range of 1-100 uM. It counts as functional. Conditions: Canis lupus familiaris; Purkinje fiber. The method in brief:
as §5

The species named for experiment [33] is Canis familiaris. Kind of experiment: In vitro electrophysiological activity in canine cardiac Purkinje fibres given as maximum % change for action potential duration at 0.1-100 uM concentration. The format is functional, Canis lupus familiaris, Purkinje fiber. Put shortly:
(§6)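 Canine cardiac Purkinje fibres, intracellular recording at 1 s basic cycle length, over cumulative concentration ranges. Compound 10 mM stock in deionized water diluted into Tyrode's. Each fibre used once as its own control. Value is the maximum % change from control in APD at 95% repolarization, with the concentration where it occurred; both values given if a biphasic response (>20% reversal) occurred.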

Experiment [34] is filed under the species Canis familiaris. Kind of experiment: In vitro electrophysiological evaluation in canine cardiac Purkinje fibres reported as % change for action potential duration at 1-100 uM concentration range. The format is functional, Canis lupus familiaris, Purkinje fiber. Put shortly:
as §5

For experiment [35], the species on record is Canis familiaris. Kind of experiment: In vitro electrophysiological evaluation in canine cardiac Purkinje fibres reported as % change for action potential duration at 0.1-100 uM concentration range. The format is functional, Canis lupus familiaris, Purkinje fiber. The method in brief:
as §4

For experiment [36], the species on record is Canis familiaris. Kind of experiment: In vitro electrophysiological activity in canine cardiac Purkinje fibres given as maximum % change for action potential duration at 100 uM concentration. The format is functional, Canis lupus familiaris, Purkinje fiber. The method in brief:
as §6

The species entered for experiment [37] is Canis familiaris. Kind of experiment: In vitro electrophysiological activity in canine cardiac Purkinje fibres given as maximum % change for action potential duration at 1 uM concentration. It counts as functional, Canis lupus familiaris, Purkinje fiber. Put shortly: as §6

Where “and” joins values, the source holds several entries; their conditions need not be identical. Equal entries are not always repeated.

Take `Cl.O=C1C2CCN(CC2)C1CCCc1ccc(Cl)cc1` (configuration not stated): the HR in the experiment with Canis familiaris [1] is reported as -31%; in the experiment with Canis familiaris [2] it was -2%; with Canis familiaris [7], -17%; with Canis familiaris [8] it was -14%. Moreover, the CT with Canis familiaris [3] is reported as 13%; in the experiment on Canis familiaris [4], 2%; in the experiment on Canis familiaris [5] it was 3%; in the experiment on Canis familiaris [6] it was 0%; in the experiment listed under Canis familiaris [17], under 10%; in the experiment filed under Canis familiaris [19] it was under 10%. Besides, the “LV FRP” value in the experiment on Canis familiaris [9] is on record as 9%; with Canis familiaris [10] it was 15%; in the experiment with Canis familiaris [11], 19%; with Canis familiaris [12] it was 5%. For the same molecule, the Mean blood pressure with Canis familiaris [13] was 20%; with Canis familiaris [14] it was 5%; with Canis familiaris [15], -4%; in the experiment on Canis familiaris [16], 24%. Further, the FRP in the experiment filed under Canis familiaris [18] was 39% and 23%; in the experiment listed under Canis familiaris [20], 39% and 23%. Besides, the Vmax in the experiment listed under Canis familiaris [21] was under 10%; in the experiment filed under Canis familiaris [22] it was under 10%; in the experiment listed under Canis familiaris [23] it was -41%; in the experiment listed under Canis familiaris [24], -12%; in the experiment filed under Canis familiaris [25] it was under 10%; in the experiment filed under Canis familiaris [26] it was under 10%. The APD95 was 6% in the experiment listed under Canis familiaris [27]; 6% in the experiment filed under Canis familiaris [28]; -11% and -18% in the experiment filed under Canis familiaris [29].

On to `CCN(CC)CCCCc1ccc(Cl)cc1`, for which the Vmax in the experiment filed under Canis familiaris [30] was under 10%; in the experiment listed under Canis familiaris [31] it was under 10%; in the experiment listed under Canis familiaris [32] it was -57%. Further, the APD95 is 38% and 27% in the experiment listed under Canis familiaris [33]; 21% in the experiment filed under Canis familiaris [34]; 38% and 27% in the experiment listed under Canis familiaris [35]; -15% in the experiment filed under Canis familiaris [36]; 25% in the experiment listed under Canis familiaris [37].
